# Source: paper PMC3608840 (Journal of biomolecular screening, 2012)
# Experiments:
# hPAP [1] = molecular target: T1, hPAP (Homo sapiens, UniProt P15309); experiment: Fluorogenic; format: biochemical
# T1 sequence (P15309 33-386): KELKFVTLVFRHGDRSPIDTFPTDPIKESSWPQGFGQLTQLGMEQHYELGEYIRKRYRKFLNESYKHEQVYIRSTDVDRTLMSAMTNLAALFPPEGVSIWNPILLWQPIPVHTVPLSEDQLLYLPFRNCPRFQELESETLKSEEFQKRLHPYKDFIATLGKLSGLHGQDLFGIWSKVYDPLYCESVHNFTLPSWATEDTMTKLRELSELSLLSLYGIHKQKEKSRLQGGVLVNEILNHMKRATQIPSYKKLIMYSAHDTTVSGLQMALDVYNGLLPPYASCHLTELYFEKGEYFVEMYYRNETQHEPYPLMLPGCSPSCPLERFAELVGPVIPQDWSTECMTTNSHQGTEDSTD
# hPAP [2] = molecular target: T1, hPAP; experiment: 5′-AMP hydrolysis; format: biochemical
# mPAP [3] = molecular target: T2, mPAP (Mus musculus, UniProt Q8CE08); experiment: Fluorogenic; format: biochemical
# T2 sequence (Q8CE08 32-381): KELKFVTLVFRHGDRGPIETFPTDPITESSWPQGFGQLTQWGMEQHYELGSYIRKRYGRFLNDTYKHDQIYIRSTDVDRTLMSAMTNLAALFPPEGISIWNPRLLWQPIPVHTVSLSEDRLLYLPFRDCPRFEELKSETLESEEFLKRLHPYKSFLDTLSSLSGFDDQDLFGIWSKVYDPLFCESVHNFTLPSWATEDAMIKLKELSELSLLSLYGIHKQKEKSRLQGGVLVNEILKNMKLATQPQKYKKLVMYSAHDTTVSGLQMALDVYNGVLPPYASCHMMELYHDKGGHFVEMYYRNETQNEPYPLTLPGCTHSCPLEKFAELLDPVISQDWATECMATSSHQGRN
# mPAP [4] = molecular target: T2, mPAP; experiment: 5′-AMP hydrolysis; format: biochemical; settings: for Normalized inhibition of mPAP, 5′-AMP hydrolysis (in words): compound at 100 μM
# ALP [5] = experiment: Fluorogenic; format: biochemical, bovine; settings: for ALP Fluorogenic Assay IC50: DiFMUP substrate, pH 8.0
# In short: (§1)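 Bovine ALP (5 pM final; 50 mM Tris-HCl pH 8.0) or potato acid phosphatase (1.5 nM final; 50 mM sodium acetate pH 5.3), each buffer with 0.01% Tween-20, or human PTP-1B. 12-point in-plate compound series, 15 min room-temperature preincubation with enzyme, then 100 μM DiFMUP final. Fluorescence (ex 340/em 450 nm) read each min for 3 min. Change normalized to enzyme and no-enzyme controls, sigmoidal dose-response fit.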
# ALP [6] = experiment: 5′-AMP hydrolysis; format: biochemical, bovine; settings: for ALP 5′-AMP Hydrolysis IC50: 100 μM AMP
# pAP = experiment: Fluorogenic; format: biochemical, potato
# In short: as §1
# HEK293 cells = experiment: Cell killing in the cell-based calcium mobilization assay
# transmembrane PAP = experiment: Cell-based calcium mobilization assay of AMP hydrolysis by transmembrane PAP; settings: HEK293 cells expressing hA2B + Gαq-s5 + transmembrane PAP, 1 mM AMP
# PTP = molecular target: T3, PTP (Homo sapiens, UniProt P18031); experiment: Fluorogenic assay, Protein Tyrosine Phosphatase-1B; format: biochemical; settings: data not shown
# T3 sequence (P18031 1-435): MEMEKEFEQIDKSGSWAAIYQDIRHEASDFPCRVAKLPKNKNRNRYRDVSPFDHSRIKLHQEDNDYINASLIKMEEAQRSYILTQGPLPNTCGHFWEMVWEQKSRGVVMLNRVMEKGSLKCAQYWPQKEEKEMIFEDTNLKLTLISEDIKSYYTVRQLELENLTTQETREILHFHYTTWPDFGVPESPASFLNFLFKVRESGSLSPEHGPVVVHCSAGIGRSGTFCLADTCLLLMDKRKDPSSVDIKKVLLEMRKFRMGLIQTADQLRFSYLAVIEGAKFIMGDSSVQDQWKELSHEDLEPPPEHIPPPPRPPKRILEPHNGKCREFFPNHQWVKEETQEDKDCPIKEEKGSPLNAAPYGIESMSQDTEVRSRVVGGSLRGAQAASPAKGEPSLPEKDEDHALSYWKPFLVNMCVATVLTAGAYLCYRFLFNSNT
# In short: as §1
# A2B adenosine receptor = molecular target: T4, A2B adenosine receptor (Homo sapiens, UniProt P29275); experiment: A2B receptor activation by adenosine in calcium mobilization assay; format: cell-based; settings: BABPA 5 μM, pCPT-cAMP 100 μM; 1 mM adenosine as ligand
# T4 sequence (P29275 1-332): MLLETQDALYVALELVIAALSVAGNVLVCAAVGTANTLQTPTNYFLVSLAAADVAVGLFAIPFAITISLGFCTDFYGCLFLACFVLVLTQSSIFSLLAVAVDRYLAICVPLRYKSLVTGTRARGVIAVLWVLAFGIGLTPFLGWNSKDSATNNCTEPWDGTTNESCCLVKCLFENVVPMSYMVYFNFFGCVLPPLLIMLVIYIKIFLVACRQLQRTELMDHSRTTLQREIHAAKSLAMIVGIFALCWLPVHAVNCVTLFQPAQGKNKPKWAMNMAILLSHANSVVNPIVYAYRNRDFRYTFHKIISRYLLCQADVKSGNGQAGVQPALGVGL
# [7] = system: equilibrative nucleoside transporter 1 (ENT1); settings: cited from earlier work
# [8] = read-out: hPAP Fluorogenic Assay IC50, DiFMUP substrate, pH 7.0
# [9] = read-out: hPAP 5′-AMP Hydrolysis IC50, 400 μM AMP, pH 7.0
compound,measurement,setting,value
"O=C(O)c1nn(Cc2ccc(Cl)cc2Cl)c2ccccc12 [compound 9, Lonidamine]",IC50,hPAP [1],50.1 µM
same,IC50,hPAP [2],15.5 µM
same,mPAP Fluorogenic Assay IC50,"mPAP [3]; DiFMUP substrate, pH 7.0",Inactive
same,IC50,mPAP [4],31.1 µM
same,ALP Fluorogenic Assay IC50,ALP [5],Inactive
same,ALP 5′-AMP Hydrolysis IC50,ALP [6],Inactive
same,pAP Fluorogenic Assay IC50,"pAP; DiFMUP substrate, pH 5.3",Inactive
same,Cell killing (in words),HEK293 cells,killed the cells
O=C([O-])[C@H](O)[C@@H](O)C(=O)[O-].[Na+].[Na+] [L-(+)-tartrate],"Inhibition of hPAP, 5′-AMP hydrolysis (in words)",hPAP [2]; 10 mM,inhibited
same,"Inhibition of mPAP, 5′-AMP hydrolysis (in words)",mPAP [4]; 10 mM,inhibited
same,"Inhibition of ALP, 5′-AMP hydrolysis (in words)",ALP [6]; 10 mM,did not inhibit
"COc1ccc2c(c1)c(CC(=O)O)c(C)n2Cc1ccc(Cl)cc1 [compound 17, 1-(4-Chlorobenzyl)-5-methoxy-2-methylindole-3-acetic acid]",IC50,hPAP [1]; [8],39.8 µM
same,IC50,hPAP [2]; [9],46.3 µM
same,mPAP Fluorogenic Assay IC50,"mPAP [3]; DiFMUP substrate, pH 7.0",Inactive
same,mPAP 5′-AMP Hydrolysis IC50,"mPAP [4]; 1 mM AMP, pH 7.0",Inactive
same,"Normalized inhibition of mPAP, 5′-AMP hydrolysis (in words)",mPAP [4],did not inhibit
same,ALP Fluorogenic Assay IC50,ALP [5],Inactive
same,ALP 5′-AMP Hydrolysis IC50,ALP [6],Inactive
same,pAP Fluorogenic Assay IC50,"pAP; DiFMUP substrate, pH 5.3",Inactive
"Nc1ncnc2c1nc(Sc1ccc(Cl)cc1)n2C1OC2COP(=O)(O)O[C@H]2C1O (stereo in doubt) [compound 21, 8-(4-Chlorophenylthio)-cAMP sodium]",IC50,hPAP [1]; [8],39.8 µM
same,IC50,hPAP [2]; [9],5.66 µM
same,IC50,"mPAP [3]; read-out: mPAP Fluorogenic Assay IC50, DiFMUP substrate, pH 7.0",35.5 µM
same,IC50,"mPAP [4]; read-out: mPAP 5′-AMP Hydrolysis IC50, 1 mM AMP, pH 7.0",20.2 µM
same,"Inhibition of ALP, fluorogenic substrate (in words)",ALP [5],Neither pCPT-cAMP nor pCPT-cGMP inhibited
same,ALP Fluorogenic Assay IC50,ALP [5],Inactive
same,ALP 5′-AMP Hydrolysis IC50,ALP [6],Inactive
same,"Inhibition of pAP, fluorogenic substrate (in words)",pAP,Neither pCPT-cAMP nor pCPT-cGMP inhibited
same,pAP Fluorogenic Assay IC50,"pAP; DiFMUP substrate, pH 5.3",Inactive
same,Inhibition of hydrolysis of AMP to adenosine by transmembrane PAP (in words),transmembrane PAP,dose-dependently inhibited
same,"Inhibition of PTP, fluorogenic substrate (in words)",PTP,Neither pCPT-cAMP nor pCPT-cGMP inhibited
same,Block of A2B receptor activation by adenosine (in words),A2B adenosine receptor,did not block
same,Block of ENT1 (in words),[7],blocked
"CCCCCCC(C)(C)c1ccc([C@@H]2C[C@H](O)CC[C@H]2CCCO)c(O)c1 [compound 96, CP-55940]",IC50,hPAP [1],31.6 µM
same,hPAP 5′-AMP Hydrolysis IC50,"hPAP [2]; 400 μM AMP, pH 7.0",Inactive
same,IC50,mPAP [3],15.8 µM
same,mPAP 5′-AMP Hydrolysis IC50,"mPAP [4]; 1 mM AMP, pH 7.0",Inactive
same,"Normalized inhibition of mPAP, 5′-AMP hydrolysis (in words)",mPAP [4],did not inhibit
same,ALP Fluorogenic Assay IC50,ALP [5],Inactive
same,ALP 5′-AMP Hydrolysis IC50,ALP [6],Inactive
same,IC50,"pAP; read-out: pAP Fluorogenic Assay IC50, DiFMUP substrate, pH 5.3",39.8 µM
"O=c1c(O)c(-c2cc(O)c(O)c(O)c2)oc2cc(O)cc(O)c12 [compound 97, Myricetin]",IC50,hPAP [1],44.7 µM
same,IC50,hPAP [2],26.5 µM
same,ALP Fluorogenic Assay IC50,ALP [5],Inactive
same,ALP 5′-AMP Hydrolysis IC50,ALP [6],Inactive
same,pAP Fluorogenic Assay IC50,"pAP; DiFMUP substrate, pH 5.3",Inactive
"CCCOc1ccc2ccccc2c1/C=C/c1nc(O)c([N+](=O)[O-])c(=O)[nH]1 [Compound 49, 6-hydroxy-5-nitro-2-[(E)-2-(2-propoxy-naphthalen-1-yl)-vinyl]-3H-pyrimidin-4-one]",IC50,hPAP [2],2.9 µM
same,IC50,mPAP [4],42.9 µM
same,"Inhibition of ALP, 5′-AMP hydrolysis (in words)",ALP [6]; compound at 100 μM,did not inhibit
"CCn1cc(C(=O)O)c(=O)c2ccc(C)nc21 [compound 77, Nalidixic acid sodium]",IC50,hPAP [1],28.2 µM
same,IC50,hPAP [2],20.5 µM
same,IC50,mPAP [3],2.8 µM
same,IC50,mPAP [4],20.6 µM
same,ALP Fluorogenic Assay IC50,ALP [5],Inactive
same,ALP 5′-AMP Hydrolysis IC50,ALP [6],Inactive
same,pAP Fluorogenic Assay IC50,"pAP; DiFMUP substrate, pH 5.3",Inactive
"Clc1ccc(C(c2ccc(Cl)cc2)n2cc[n+](CC(OCc3ccc(Cl)cc3Cl)c3ccc(Cl)cc3Cl)c2)cc1 (stereo not shown) [compound 29, Calmidazolium chloride]",IC50,hPAP [1],44.7 µM
same,IC50,hPAP [2],1.48 µM
same,IC50,mPAP [3],39.8 µM
same,IC50,mPAP [4],11.6 µM
same,ALP Fluorogenic Assay IC50,ALP [5],Inactive
same,ALP 5′-AMP Hydrolysis IC50,ALP [6],Inactive
same,pAP Fluorogenic Assay IC50,"pAP; DiFMUP substrate, pH 5.3",Inactive
same,Cell killing (in words),HEK293 cells,killed the cells
"Nc1nc2c(nc(Sc3ccc(Cl)cc3)n2[C@@H]2O[C@@H]3COP(=O)(O)O[C@H]3[C@H]2O)c(=O)[nH]1 [pCPT-cGMP, 8-(4-chlorophenylthio) cGMP]",IC50,"hPAP [1]; read-out: IC50 human secretory PAP, fluorogenic substrate",31.1 µM
same,Inhibition of human secretory PAP in vitro using AMP as substrate (in words),hPAP [2]; pH 7.0,inhibited
same,IC50,"mPAP [3]; read-out: IC50 mouse secretory PAP, fluorogenic substrate",49.7 µM
same,Inhibition of mouse secretory PAP in vitro using AMP as substrate (in words),mPAP [4]; pH 7.0,inhibited
same,"Inhibition of ALP, fluorogenic substrate (in words)",ALP [5],Neither pCPT-cAMP nor pCPT-cGMP inhibited
same,"Inhibition of pAP, fluorogenic substrate (in words)",pAP,Neither pCPT-cAMP nor pCPT-cGMP inhibited
same,Inhibition of hydrolysis of AMP to adenosine by transmembrane PAP (in words),transmembrane PAP,inhibited
same,"Inhibition of PTP, fluorogenic substrate (in words)",PTP,Neither pCPT-cAMP nor pCPT-cGMP inhibited
"O=c1c(O)c(-c2ccc(O)c(O)c2)oc2cc(O)cc(O)c12 [compound 70, Quercetin]",IC50,hPAP [1],31.6 µM
same,hPAP 5′-AMP Hydrolysis IC50,"hPAP [2]; 400 μM AMP, pH 7.0",Inactive
same,mPAP Fluorogenic Assay IC50,"mPAP [3]; DiFMUP substrate, pH 7.0",Inactive
same,mPAP 5′-AMP Hydrolysis IC50,"mPAP [4]; 1 mM AMP, pH 7.0",Inactive
same,"Normalized inhibition of mPAP, 5′-AMP hydrolysis (in words)",mPAP [4],did not inhibit
same,ALP Fluorogenic Assay IC50,ALP [5],Inactive
same,ALP 5′-AMP Hydrolysis IC50,ALP [6],Inactive
same,pAP Fluorogenic Assay IC50,"pAP; DiFMUP substrate, pH 5.3",Inactive
